{"source": "paper PMC4975651", "about": "(Molecular cell, 2016)", "molecules": {"B1": {"name": "FLAG-ZMYND8: ectopically expressed WT FLAG-ZMYND8 (protein, UniProt Q9ULU4 1-1186, looked up)", "MYND-type zinc …": "MDISTRSKDPGSAERTAQKRKFPSPPHSSNGHSPQDTSTSPIKKKKKPGLLNSNNKEQSELRHGPFYYMKQPLTTDPVDVVPQDGRNDFYCWVCHREGQVLCCELCPRVYHAKCLRLTSEPEGDWFCPECEKITVAECIETQSKAMTMLTIEQLSYLLKFAIQKMKQPGTDAFQKPVPLEQHPDYAEYIFHPMDLCTLEKNAKKKMYGCTEAFLADAKWILHNCIIYNGGNHKLTQIAKVVIKICEHEMNEIEVCPECYLAACQKRDNWFCEPCSNPHPLVWAKLKGFPFWPAKALRDKDGQVDARFFGQHDRAWVPINNCYLMSKEIPFSVKKTKSIFNSAMQEMEVYVENIRRKFGVFNYSPFRTPYTPNSQYQMLLDPTNPSAGTAKIDKQEKVKLNFDMTASPKILMSKPVLSGGTGRRISLSDMPRSPMSTNSSVHTGSDVEQDAEKKATSSHFSASEESMDFLDKSTASPASTKTGQAGSLSGSPKPFSPQLSAPITTKTDKTSTTGSILNLNLDRSKAEMDLKELSESVQQQSTPVPLISPKRQIRSRFQLNLDKTIESCKAQLGINEISEDVYTAVEHSDSEDSEKSDSSDSEYISDDEQKSKNEPEDTEDKEGCQMDKEPSAVKKKPKPTNPVEIKEELKSTSPASEKADPGAVKDKASPEPEKDFSEKAKPSPHPIKDKLKGKDETDSPTVHLGLDSDSESELVIDLGEDHSGREGRKNKKEPKEPSPKQDVVGKTPPSTTVGSHSPPETPVLTRSSAQTSAAGATATTSTSSTVTVTAPAPAATGSPVKKQRPLLPKETAPAVQRVVWNSSSKFQTSSQKWHMQKMQRQQQQQQQQNQQQQPQSSQGTRYQTRQAVKAVQQKEITQSPSTSTITLVTSTQSSPLVTSSGSMSTLVSSVNADLPIATASADVAADIAKYTSKMMDAIKGTMTEIYNDLSKNTTGSTIAEIRRLRIEIEKLQWLHQQELSEMKHNLELTMAEMRQSLEQERDRLIAEVKKQLELEKQQAVDETKKKQWCANCKKEAIFYCCWNTSYCDYPCQQAHWPEHMKSCTQSATAPQQEADAEVNTETLNKSSQGSSSSTQSAPSETASASKEKETSAEKSKESGSTLDLSGSRETPSSILLGSNQGSDHSRSNKSSWSSSDEKRGSTRSDHNTSTSTKSLLPKESRLDTFWD", "modifications": "FLAG tag"}}, "test_system": "Slug, CD44, EGFR, and VEGFA genes", "format": "cell-based, human", "details": "ectopic expression, ZMYND8-depleted DU145 cells, n = 5", "how_it_was_run": "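DU145 cells were infected with shZMYND8-97 lentivirus, then transfected with control vector, wild-type FLAG-ZMYND8, PHD point mutants (D108A, F109D) or a Bromo mutant (YN/AA). Construct expression was checked by western blot. DU145 cells treated with shLuciferase and transfected with control vector served as the control. CD44, Slug, VEGFA and EGFR expression was measured across 5 replicates.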"}
{"molecule": "B1", "values": [{"measurement": "expression levels of Slug, CD44, EGFR, and VEGFA genes", "value": "significantly downregulated"}]}
